Laboratory results as given in article PMC2926617 (Nucleic Acids Research, 2010).
Where a chain is given by its changes, count along the chain named. Read-outs that look alike come from different tables or passages of the source.

T1: CarS (Myxococcus xanthus, UniProt Q06911)
T1 sequence (Q06911 1-111): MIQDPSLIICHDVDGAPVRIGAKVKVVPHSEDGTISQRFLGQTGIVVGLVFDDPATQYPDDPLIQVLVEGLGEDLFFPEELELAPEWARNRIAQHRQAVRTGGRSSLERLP

B1: CarS antirepressor (natural protein, Myxococcus xanthus, UniProt Q06911 1-111, looked up)
chain: T1 sequence (Q06911 1-111)
B2: CarS: antirepressor of Myxococcus xanthus (protein)
chain: T1 sequence (Q06911 1-111)
modifications: left off: H6, end not stated, cleaved
B3: CarS1, functional truncated form of CarS (lacking the last 25 residues) (domain or fragment)
chain: MIQDPSLIICHDVDGAPVRIGAKVKVVPHSEDGTISQRFLGQTGIVVGLVFDDPATQYPDDPLIQVLVEGLGEDLFFPEELELAPE
B4: CarANt, N-terminal DNA-binding domain of CarA (domain or fragment, Myxococcus xanthus)
chain: MTLRIRTIARMTGIREATLRAWERRYGFPRPLRSEGNNYRVYSREEVEAVRRVARLIQEEGLSVSEAIAQVKTEPPRE
B5: CarHNt: CarH N-terminal DNA-binding domain (protein)
chain: MAERTYRINIAAELAGVRVELIRAWERRYGVLTPRRTPAGYRAYTDRDVAVLKQLKRLTDEGVAISEAAKLLPQLMEGLE
modifications: left off: H6, end not stated, cleaved
B6: CarA R15 to A: CarA with R15 mutated to A (ref 10) (protein, UniProt Q50899 1-288, looked up, variant R15A)
HTH-type transcriptional …: MTLRIRTIARMTGIAEATLRAWERRYGFPRPLRSEGNNYRVYSREEVEAVRRVARLIQEEGLSVSEAIAQVKTEPPREQPEAERLRERFWSSVGALEGDEVTRVLDDAQTVMDVEAYCDGFLLPLLREMGVRLDVAREHLASALIRQRLRQVYDALSPAPAGPRALLACPSGDHHEGGLLVLGIHLKRKGWRVTMLGADTPAAALQGACVQVRPDVVALSFVRARAPEEFASVLEDALRACAPFPVVVGGLGAREHLKAIFSLGAQYAESSEELVAIWNQVRNAQNRP
B7: R20′ to A: CarA with R20 mutated to A (ref 10) (protein, UniProt Q50899 1-288, looked up, variant R20A)
HTH-type transcriptional …: B6 HTH-type transcriptional … with A15R, R20A

Key:
CarS [1] = molecular target: T1, CarS; assay: ITC titration with CarS; format: binding
[2] = molecular target: P01, CarA α2 peptide (α2 segment plus the subsequent eight C-terminal residues) (Myxococcus xanthus); assay: ITC
[3] = molecular target: P02, CarA α2 peptide (α2 only) (Myxococcus xanthus); assay: ITC
[4] = molecular target: CHP01, CarHNt peptide equivalent to P01 (Myxococcus xanthus); assay: ITC
[5] = molecular target: B4; assay: ITC
[6] = Analytical gel filtration of pure proteins; format: physicochemical; conditions: Superdex200, 50 mM phosphate pH 7.5, 2 mM β-mercaptoethanol
Method in brief: (§1)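 Superdex200 analytical size-exclusion HPLC in 50 mM phosphate pH 7.5, 2 mM β-mercaptoethanol and the required NaCl. Samples were 10–50 µM pure protein, or CarNt or CarHNt mixed with CarS or variant at equivalent concentrations. Flow was 0.4 ml/min with detection at 280, 235 and 220 nm. Peak fractions were identified by SDS–PAGE. Mr was taken from elution volume via log Mr = 7.64 – 0.209 Ve.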

CarA = assay: Yeast two-hybrid interaction with CarA; format: cell-based, Myxococcus xanthus; conditions: 30°C
Method in brief: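 Yeast EGY48 carrying lacZ reporter pSH18-34 was cotransformed (lithium acetate) with LexA–CarA and B42–CarS or variant fusions. Equal-density cultures were spotted on galactose or glucose (basal fusion expression) plates with leucine, grown 1 day at 30°C, then overlaid with X-Gal agarose for 2–3 h (Gal) or ≥7 h (Glu). Interaction was scored by blue colour; single-hybrid cells served as controls.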

CarANt = assay: Analytical gel filtration, complex formation with CarANt; format: binding, Myxococcus xanthus
Method in brief: as §1

[7] = molecular target: P01, CarA α2 peptide (α2 segment plus the subsequent eight C-terminal residues) (Myxococcus xanthus); assay: ITC; remark: listed apart in the source
[8] = molecular target: P01, CarA α2 peptide (α2 segment plus the subsequent eight C-terminal residues) (Myxococcus xanthus); assay: ITC; remark: listed apart in the source
[9] = molecular target: P01, CarA α2 peptide (α2 segment plus the subsequent eight C-terminal residues) (Myxococcus xanthus); assay: ITC; remark: listed apart in the source
[10] = tested on: CarA or CarH N-terminal domain; conditions: cited from earlier work
CarS antirepressor = molecular target: B1; assay: ITC
CarS [11] = molecular target: T1, CarS; assay: Analytical gel filtration, complex formation with CarS; format: binding; conditions: Superdex200, pH 7.5, mixture with CarS
Method in brief: as §1

CarS [12] = molecular target: T1, CarS; conditions: cited from earlier work

Molecule: Ac-GVRVELIRAWERRYGVLTPRRTP-NH2 [CHP01]
- Kd (CarS [1]): 690 ± 140 nM
- ITC heat change / binding (CarS [1]; ITC with CarS, pH 7.5): bind tightly to CarS, but with a KD somewhat higher than for P01
- N (binding stoichiometry) (CarS [1]; ITC, CarS, 25 °C, pH 7.5, 100 mM NaCl, 50 mM phosphate, 2 mM β-mercaptoethanol, 0.05% sodium azide, 20 µM CarANt or peptide titrated with 0.22 mM CarS, average of at least two independent titrations): 0.91 ± 0.01
- ΔH (CarS [1]; ITC, CarS, 25 °C, pH 7.5, 100 mM NaCl, 50 mM phosphate, average of at least two independent titrations): −7.15 ± 0.17 kcalmol^−1

Molecule: B1
- Kd [2]: 150 nM
- dH [2]: -11.7 kcalmol^−1
- stoichiometry N [2]: 0.93
- Kd [3]: 300 nM
- dH [3]: -12 kcalmol^−1
- stoichiometry N [3]: 1.07
- Kd [4]: 690 nM
- dH [4]: -7.15 kcalmol^−1
- stoichiometry N [4]: 0.91
- dH [5]: -9.24 ± 0.02 kcalmol^−1
- stoichiometry N [5]: 0.94 ± 0.01

Molecule: B2
- Apparent Mr of pure protein [6]: 15.1 ± 0.8 kDa
- Two-hybrid blue color, galactose plates (CarA; galactose plates, X-gal overlay): turned blue within two hours
- Two-hybrid blue color, glucose plates (CarA; glucose plates (basal B42-fusion expression), X-gal 7–24 h): blue color
- Apparent Mr of complex/peak in mixture with CarANt (CarANt; Superdex200, 50 mM phosphate pH 7.5, 2 mM β-mercaptoethanol, mixture with CarANt): 30 ± 2 kDa
- Complex formation with CarANt (CarANt; Superdex200, pH 7.5, mixture with CarANt): formed a stable 1:1 complex

Molecule: B3
- Kd [7]: 200 nM
- dH [7]: -10.9 kcalmol^−1
- stoichiometry N [7]: 0.89
- Kd [2]: 150 nM
- dH [2]: -8.46 kcalmol^−1
- stoichiometry N [2]: 0.92
- Kd [3]: 490 nM
- dH [3]: -7.6 kcalmol^−1
- stoichiometry N [3]: 0.97
- Kd [8]: 175 nM
- dH [8]: -5.7 kcalmol^−1
- stoichiometry N [8]: 0.93
- Kd [9]: 270 nM
- dH [9]: -14.4 kcalmol^−1
- stoichiometry N [9]: 0.89
- Complex formation stoichiometry [10]: forms a 1:1 complex

Molecule: B4
- Kd (CarS antirepressor): 12 ± 3 nM

Molecule: B5
- Apparent Mr of complex with CarS (CarS [11]): ≈ 35 kDa
- Complex formation with CarS (CarS [11]): forms a 1:1 complex

Molecule: B6
- Interaction of CarA variant with CarS (CarS [12]): CarS-binding was not impaired

Molecule: B7
- Interaction of CarA variant with CarS (CarS [12]): no apparent impairment in interactions with CarS
